The values below come from ChEMBL document CHEMBL2150856, “Fluorinated N,N-dialkylaminostilbenes for Wnt pathway inhibition and colon cancer repression” (J Med Chem, 2011).

The test system of series [1] is LS174T. In words: Inhibition of Wnt/beta-catenin in human LS174T cells assessed as effect on […] at 10 uM by Western blotting. It is filed as cell-based. For orientation: Immunoblotting shows a protein as a band on a membrane.
Series [2] relates to LS174T. In words: Inhibition of Wnt/beta-catenin in human LS174T cells assessed as reduction in c-Myc protein level at 10 uM by Western blotting. The series is classed as cell-based.
For series [3], the system named is LS174T. Nature of the series: Inhibition of Wnt/beta-catenin in human LS174T cells assessed as reduction in Axin-2 protein level at 10 uM by Western blotting. The series is classed as cell-based.
Series [4] concerns LS174T. In words: Cytotoxicity against human LS 174T cells at 10 uM for 2 days by vi-cell cell viability analysis. It is filed as functional, cell-based. Summed up: (§1)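 CRC cells treated with DMSO or inhibitor for 2d and 4d; cell number and viability counted on a Vi-Cell analyzer. HCT116 and SW480 kept in DMEM with 10% FBS; LS174T in RPMI with 5% FBS; all with 1% penicillin/streptomycin.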

For series [5], the system named is HCT-116. In words: Cytotoxicity against human HCT116 cells at 10 uM for 4 days by vi-cell cell viability analysis. It is filed as functional, cell-based. Summed up: as §1
The test system of series [6] is HCT-116. Nature of the series: Cytotoxicity against human HCT116 cells at 10 uM for 2 days by vi-cell cell viability analysis. The series is classed as functional, cell-based. Summed up: as §1
Series [7] has as its system SW480. In words: Cytotoxicity against human SW480 cells at 10 uM for 2 days by vi-cell cell viability analysis. The series is classed as functional, cell-based. Summed up: as §1
The subject of series [8] is SW480. In words: Cytotoxicity against human SW480 cells at 10 uM for 4 days by vi-cell cell viability analysis. It is filed as functional, cell-based. Summed up: as §1
In series [9] the test system is LS174T. Nature of the series: Cytotoxicity against human LS 174T cells at 10 uM for 4 days by vi-cell cell viability analysis. It is filed as functional, cell-based. Summed up: as §1
Series [10] deals with LS174T. Nature of the series: Inhibition of Wnt/beta-catenin in human LS 174T cells assessed as reduction in TCF4 protein level at 100 uM by Western blotting. It is filed as cell-based.
Series [11] has as its system LS174T. Nature of the series: Inhibition of Wnt/beta-catenin in human LS174T cells assessed as increase in p21WAF1/CIP1 protein level at 100 uM by Western blotting. The series is classed as cell-based.
The test system of series [12] is LS174T. In words: Inhibition of Wnt/beta-catenin in human LS174T cells assessed as reduction in CD44 mRNA level at 100 uM after 36 hrs by RT-PCR analysis. The series is classed as cell-based.
Series [13] has as its system LS174T. In words: Inhibition of Wnt/beta-catenin in human LS174T cells assessed as reduction in Ki67 mRNA level at 100 uM after 36 hrs by RT-PCR analysis. The series is classed as cell-based.
For series [14], the system named is LS174T. Nature of the series: Inhibition of Wnt/beta-catenin in human LS174T cells assessed as effect on […] at 100 uM by Western blotting. The series is classed as cell-based.
Series [15] deals with LS174T. Nature of the series: Inhibition of Wnt/beta-catenin in human LS174T cells assessed as reduction in cyclin B1 protein level at 100 uM by Western blotting. The series is classed as cell-based.
Series [16] has as its system LS174T. In words: Inhibition of Wnt/beta-catenin in human LS174T cells assessed as reduction in Cyclin D1 protein level at 100 uM by Western blotting. The series is classed as cell-based.
For series [17], the system named is LS174T. Nature of the series: Inhibition of Wnt/beta-catenin in human LS174T cells assessed as reduction in c-Myc mRNA level at 100 uM after 36 hrs by RT-PCR analysis. It is filed as cell-based.
For series [18], the system named is LS174T. Nature of the series: Inhibition of Wnt/beta-catenin in human LS 174T cells assessed as reduction in pygopus2 protein level at 100 uM by Western blotting. The series is classed as cell-based.
Series [19] deals with LS174T. Nature of the series: Inhibition of Wnt/beta-catenin in human LS174T cells assessed as reduction in survivin mRNA level at 100 uM after 36 hrs by RT-PCR analysis. The series is classed as cell-based.
In series [20] the test system is HEK-293T. Nature of the series: Inhibition of […] in human HEK293T cells transfected with TOP Flash assessed as decrease in luciferase expression at 100 uM after 12 hrs by dual luciferase reporter assay. It is filed as cell-based. Summed up: (§2)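 HEK293T transiently transfected (calcium phosphate) with Super8xTOPFlash plus Renilla luciferase reporters; medium changed after 12h, then 6h later cells pretreated 12h with DMSO or inhibitor before stimulation with 25mM LiCl or Wnt3A-conditioned medium. After 12h, dual-luciferase read-out; triplicate wells, each experiment run at least twice.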
A general note: In a reporter assay the amount or activity of a reporter protein is the signal.

Series [21] has as its system LS174T. In words: Inhibition of Wnt/beta-catenin in human LS174T cells assessed as reduction in c-Myc protein level at 100 uM by Western blotting. It is filed as cell-based.
Series [22] concerns LS174T. Nature of the series: Inhibition of Wnt/beta-catenin in human LS174T cells assessed as reduction in Lgr5 mRNA level at 100 uM after 36 hrs by RT-PCR analysis. The series is classed as cell-based.
Series [23] concerns HEK-293T. Nature of the series: Inhibition of LiCl-induced […] in human HEK293T cells transfected with TOP Flash assessed as decrease in luciferase expression at 100 uM after 12 hrs by dual luciferase reporter assay. The series is classed as cell-based. The method, boiled down: as §2
A short description of series [24]: Drug uptake in human LS 174T cells assessed as accumulation in nucleus after 2 hrs by confocal microscopy. It is filed as ADME, cell-based. The note with it: ls174t. Summed up: (§3)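 LS174 cells on cover glass exposed to 10 μM fluorescent compound for 2h, 6h, 12h or 24h, then fixed in 4% paraformaldehyde 20 min at room temperature, PBS-washed, mounted and imaged by confocal microscopy under 405nm excitation.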

Series [25] can be described thus: Drug uptake in human LS 174T cells assessed as accumulation in nucleus after 12 hrs by confocal microscopy. It is filed as ADME, cell-based. The note with it: ls174t. The method, boiled down: as §3
Series [26] can be described thus: Drug uptake in human LS 174T cells assessed as accumulation in cytoplasm after 2 hrs by confocal microscopy. The note with it: ls174t. The series is classed as ADME, cell-based. Summed up: as §3

Calls of active or inactive are those of the source. The rule behind the calls is not given here.

On to `CN(C)c1ccc(/C=C/c2cc(F)ccc2F)cc1`, for which the inhibition result in [1] is “inactive”. For the same compound, the inhibition entry in [2] and in [3] was “Active” each time.

Take `CN(C)c1ccc(/C=C/c2ccccc2F)cc1`: the inhibition entry in series [1] was “inactive”. The outcome in series [4], in series [5], in series [6], in series [7], in [8] and in series [9] was Active. In addition, the inhibition entry in series [2] and in series [3] was “Active” throughout.

On to `Oc1ccc(/C=C/c2cc(O)cc(O)c2)cc1`, for which the inhibition entry in series [10], in [11], in [12], in [13], in series [15] and in series [16] was “Active” throughout. Further, the inhibition entry in [17], in series [18], in [19], in series [20], in [21] and in [22] was “Active” each time. Also, in series [23], the inhibition result was “Active”. Besides, the outcome in series [4], in [5], in [6], in series [7], in series [8] and in series [9] was Active. For the same compound, in series [14], the inhibition entry was “inactive”.

In the case of `CCN(CC)c1ccc(/C=C/c2c(F)cccc2F)cc1`, the inhibition result in series [1] is “inactive”. Moreover, the inhibition result in series [2] and in [3] was “Active” in each case. For the same compound, the values for the Drug uptake entry in series [24], in series [25] and in series [26] were “Active”, “Not Active” and “Active”, respectively.

With `CN(C)c1ccc(/C=C/c2cccc(F)c2)cc1`, the inhibition result in [1] is “inactive”. The inhibition result in series [2] and in series [3] was “Active” in each case.

In the case of `CN(C)c1ccc(/C=C/c2ccc(F)cc2)cc1`, the inhibition result in [1] was “inactive”.

Take `COc1cc(/C=C/c2ccc(O)cc2)cc(OC)c1`: the result in series [4], in series [5], in series [6], in [7], in series [8] and in series [9] was Active.

In the case of `Oc1ccc(/C=C\c2cc(O)cc(O)c2)cc1`, the inhibition result in [16] and in series [21] was “inactive” in each case.

`CN(C)c1cccc(/C=C/c2c(F)cccc2F)c1`: the inhibition entry in series [1], in series [2] and in series [3] was “inactive” each time.
